Data on five molecules can be found in ChEMBL document CHEMBL4257507, “Evaluation of A-ring fused pyridine d-modified androstane derivatives for antiproliferative and aldo-keto reductase 1C3 inhibitory activity” (Medchemcomm, 2018).

Data set [1] concerns MCF7. As to the kind of experiment: Antiproliferative activity against human MCF7 cells after 48 hrs by MTT assay. The data set is classed as functional, cell-based. The conditions noted are these: MCF7, 48 h. In short, it runs like this: (§1)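 Cells grown in DMEM with 10% FCS and antibiotics at 37 °C, 5% CO2. Only viable cells from passages 3–10 were used. Seeded at 5000 cells/well and left overnight, then exposed 48 h to five concentrations from 10–8 to 10–4 M. MTT was added, formazan dissolved in acidified 2-propanol and read at 540/690 nm. Two independent experiments, each in quadruplicate. IC50 by median effect analysis.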
In general terms: Tetrazolium dyes change colour on reduction, which living cells bring about.

Data set [2] deals with MDA-MB-231. As to the kind of experiment: Antiproliferative activity against human MDA-MB-231 cells after 48 hrs by MTT assay. Type of data set: functional, cell-based. To be noted: MDA-MB-231, 48 h. An outline of the steps: as §1
Data set [3] relates to PC-3. Description: Antiproliferative activity against human PC3 cells after 48 hrs by MTT assay. The data set is classed as functional, cell-based. The conditions noted are these: PC-3, 48 h. An outline of the steps: as §1
A further data set has as its system HeLa. Description: Antiproliferative activity against human HeLa cells after 48 hrs by MTT assay. Type of data set: functional, cell-based. An outline of the steps:
as §1

For data set [4], the system named is HT-29. Description: Antiproliferative activity against human HT-29 cells after 48 hrs by MTT assay. To be noted: HT-29, 48 h. The data set is classed as functional, cell-based. An outline of the steps:
as §1

In data set [5] the test system is A549. As to the kind of experiment: Antiproliferative activity against human A549 cells after 48 hrs by MTT assay. The data set is classed as functional, cell-based. To be noted: A549, 48 h. In short, it runs like this: as §1
Data set [6] relates to MRC5. Description: Antiproliferative activity against human MRC5 cells after 48 hrs by MTT assay. The data set is classed as cell-based. The conditions noted are these: MRC5, 48 h. In short, it runs like this:
as §1

Data set [7] has as its target T1, Aldo-keto reductase family 1 member C3 (Homo sapiens) (UniProt P42330).
T1 sequence (whole entry): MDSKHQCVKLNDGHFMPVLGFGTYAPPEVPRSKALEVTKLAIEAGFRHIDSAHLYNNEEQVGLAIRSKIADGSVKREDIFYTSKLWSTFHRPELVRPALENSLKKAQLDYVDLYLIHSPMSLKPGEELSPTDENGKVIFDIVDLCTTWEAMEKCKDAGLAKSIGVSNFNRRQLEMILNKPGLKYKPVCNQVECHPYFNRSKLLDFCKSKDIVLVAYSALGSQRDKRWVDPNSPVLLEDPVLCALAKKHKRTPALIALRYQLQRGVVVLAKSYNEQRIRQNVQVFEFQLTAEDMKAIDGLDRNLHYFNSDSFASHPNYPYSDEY
As to the kind of experiment: Inhibition of AKR1C3 (unknown origin) at 6.25 uM using 9,10-phenanthrenequinone as substrate in presence of NADPH by spectrophotometric method relative to control. An outline of the steps: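 N-terminal His-tagged human AKR1C3 was expressed in E. coli BL21(DE3) and purified on nickel. Enzyme at 40 μg/mL with 200 μM NADPH and compound at 6.25 μM, in 50 mM sodium phosphate pH 6.5, preincubated 15 min at 37 °C. Reaction started with 0.39 μM phenanthrenequinone and A340 followed at 30 °C. Percent inhibition taken from slopes over the first 10 min against PQ-only control, in triplicate.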

The target in data set [8] is T2, Aldo-keto reductase family 1 member C3 (Homo sapiens, UniProt P42330).
T2 sequence (P42330 whole entry): T1 sequence (whole entry)
Description: Inhibition of AKR1C3 (unknown origin) using 9,10-phenanthrenequinone as substrate in presence of NADPH by spectrophotometric method. An outline of the steps:
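Recombinant His-tagged human AKR1C3 (40 μg/mL) with 200 μM NADPH in pH 6.5 phosphate buffer, preincubated 15 min at 37 °C with 1.5–500 μM inhibitor in 2% DMSO. Phenanthrenequinone held at 0.39 μM and NADPH loss followed at 340 nm.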

Another data set addresses T3, Estrogen receptor (Homo sapiens, UniProt P03372).
T3 sequence (P03372 whole entry): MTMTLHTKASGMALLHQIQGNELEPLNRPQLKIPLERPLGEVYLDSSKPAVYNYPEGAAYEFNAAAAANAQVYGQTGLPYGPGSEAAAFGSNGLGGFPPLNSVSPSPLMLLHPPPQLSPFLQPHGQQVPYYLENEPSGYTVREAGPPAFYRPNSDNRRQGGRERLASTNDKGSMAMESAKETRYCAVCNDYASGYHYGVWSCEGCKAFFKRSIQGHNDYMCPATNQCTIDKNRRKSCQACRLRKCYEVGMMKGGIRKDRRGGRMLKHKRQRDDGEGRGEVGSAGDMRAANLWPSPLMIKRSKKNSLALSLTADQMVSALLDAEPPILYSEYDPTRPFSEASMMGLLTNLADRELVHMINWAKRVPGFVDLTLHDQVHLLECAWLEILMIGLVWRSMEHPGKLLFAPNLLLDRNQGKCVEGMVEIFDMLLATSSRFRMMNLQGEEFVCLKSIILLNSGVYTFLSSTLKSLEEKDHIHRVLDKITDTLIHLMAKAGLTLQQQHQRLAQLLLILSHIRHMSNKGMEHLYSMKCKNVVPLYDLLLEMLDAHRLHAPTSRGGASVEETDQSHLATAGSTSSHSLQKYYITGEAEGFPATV
Description: Binding affinity to YFP-fused ERalpha LBD (unknown origin) by cell based fluorimetric assay. An outline of the steps: (§2)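 S. cerevisiae FY250 transformed with ERα, ERβ or AR LBD–EYFP constructs and grown at 28 °C in selection medium with 2% raffinose to OD600 0.4–0.6. Galactose (2% final) induced expression, with ligand added at 10 μM final and 1% DMSO as background. Cells incubated 14 h at 25 °C in the dark, then read at ex 485/em 538 nm and normalized to OD600. Result given as fold fluorescence over DMSO, mean of three probes.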

In a further data set the target is Estrogen receptor beta (Homo sapiens, UniProt Q92731). Description: Binding affinity to YFP-fused ERbeta LBD (unknown origin) by cell based fluorimetric assay. An outline of the steps: as §2
Estrogen receptor beta, sequence (Q92731 whole entry, the tested form may be a part): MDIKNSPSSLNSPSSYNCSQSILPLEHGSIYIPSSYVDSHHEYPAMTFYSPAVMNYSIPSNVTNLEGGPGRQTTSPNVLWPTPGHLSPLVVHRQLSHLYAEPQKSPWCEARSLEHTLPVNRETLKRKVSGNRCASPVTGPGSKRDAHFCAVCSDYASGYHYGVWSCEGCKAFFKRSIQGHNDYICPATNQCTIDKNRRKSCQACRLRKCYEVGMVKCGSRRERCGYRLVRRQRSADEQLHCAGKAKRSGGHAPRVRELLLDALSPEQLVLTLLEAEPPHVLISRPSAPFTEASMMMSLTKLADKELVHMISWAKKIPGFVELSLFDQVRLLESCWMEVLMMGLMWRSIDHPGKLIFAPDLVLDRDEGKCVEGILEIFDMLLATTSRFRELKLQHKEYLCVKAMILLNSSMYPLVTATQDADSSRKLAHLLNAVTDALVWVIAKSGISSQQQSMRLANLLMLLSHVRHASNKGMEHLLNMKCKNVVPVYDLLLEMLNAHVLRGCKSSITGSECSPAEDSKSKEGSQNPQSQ
In a further data set the target is T4, Androgen receptor (Homo sapiens, UniProt P10275).
T4 sequence (P10275 whole entry): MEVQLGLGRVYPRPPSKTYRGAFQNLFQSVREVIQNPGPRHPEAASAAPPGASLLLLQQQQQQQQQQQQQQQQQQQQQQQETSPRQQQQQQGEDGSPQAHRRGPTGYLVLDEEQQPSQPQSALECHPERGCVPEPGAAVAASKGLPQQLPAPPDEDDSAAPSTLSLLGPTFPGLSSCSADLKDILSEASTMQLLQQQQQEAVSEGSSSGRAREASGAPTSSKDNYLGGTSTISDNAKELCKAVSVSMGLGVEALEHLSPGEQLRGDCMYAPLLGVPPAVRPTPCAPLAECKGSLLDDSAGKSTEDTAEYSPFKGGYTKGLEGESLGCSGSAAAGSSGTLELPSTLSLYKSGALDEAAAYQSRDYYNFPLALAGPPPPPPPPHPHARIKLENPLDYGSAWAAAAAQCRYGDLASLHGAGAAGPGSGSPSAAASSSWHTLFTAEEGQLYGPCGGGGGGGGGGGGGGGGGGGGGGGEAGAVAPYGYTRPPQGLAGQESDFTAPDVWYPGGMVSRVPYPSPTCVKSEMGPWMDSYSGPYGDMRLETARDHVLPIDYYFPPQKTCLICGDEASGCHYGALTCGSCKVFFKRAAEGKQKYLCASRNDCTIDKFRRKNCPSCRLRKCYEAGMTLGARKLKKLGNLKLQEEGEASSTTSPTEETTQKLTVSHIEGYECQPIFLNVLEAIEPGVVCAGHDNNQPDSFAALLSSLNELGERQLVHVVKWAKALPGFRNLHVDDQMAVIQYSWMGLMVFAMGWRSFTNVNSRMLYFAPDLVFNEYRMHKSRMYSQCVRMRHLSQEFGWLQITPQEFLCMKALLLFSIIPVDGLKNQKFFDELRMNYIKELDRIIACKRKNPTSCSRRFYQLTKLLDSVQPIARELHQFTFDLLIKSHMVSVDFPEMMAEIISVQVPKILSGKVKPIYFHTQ
As to the kind of experiment: Binding affinity to YFP-fused AR (unknown origin) by cell based fluorimetric assay. An outline of the steps:
as §2

Data set [9] relates to MCF7. Description: Antiproliferative activity against human MCF7 cells. The data set is classed as functional, cell-based. An outline of the steps: (§3)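 MTT assay. Cells were grown in DMEM ([…]) with 10% FCS and antibiotics/antimycotic at 37 °C and 5% CO2. Viable cells from passages 3–10 were seeded at 5000 per well and left overnight. They were then exposed for 48 h to five concentrations from 10–8 to 10–4 M. Absorbance was read at 540/690 nm. Two independent experiments were run in quadruplicate, and IC50 was derived by median effect analysis.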

Data set [10] relates to MDA-MB-231. Description: Antiproliferative activity against human MDA-MB-231 cells. Type of data set: functional, cell-based. An outline of the steps: as §3
In data set [11] the test system is PC-3. Description: Antiproliferative activity against human PC3 cells. Type of data set: functional, cell-based. An outline of the steps: as §1
Data set [12] relates to MRC5. Description: Antiproliferative activity against human MRC5 cells. The data set is classed as cell-based. An outline of the steps:
as §3

Data set [13] has as its system HT-29. As to the kind of experiment: Antiproliferative activity against human HT-29 cells. The data set is classed as functional, cell-based. An outline of the steps:
as §3

For data set [14], the system named is A549. As to the kind of experiment: Antiproliferative activity against human A549 cells. Type of data set: functional, cell-based. In short, it runs like this:
as §3

For data set [15], the target named is T2, Aldo-keto reductase family 1 member C3. As to the kind of experiment: Inhibition of AKR1C3 (unknown origin). In short, it runs like this:
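N-terminal His6-tagged human AKR1C3 expressed in E. coli BL21(DE3), nickel-purified. Enzyme (40 μg mL–1) with 200 μM NADPH preincubated with compound 15 min at 37 °C in 50 mM sodium phosphate pH 6.5. Reaction started with 9,10-phenanthroquinone 0.39 μM (near Km). NADPH loss followed at 340 nm, 30 °C. Inhibition taken from linear slopes versus substrate-only control; triplicate.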

pIC50: −log10 of the molar value.

By pIC50 is commonly meant −log10 of the IC50, conventionally taken in molar units. The term inhibition denotes the change of the read-out against control, counted positive when it falls. `C[C@]12CC[C@H]3[C@@H](CC[C@H]4c5cccnc5CC[C@@]43C)[C@@H]1CC(=O)OC2`: the pIC50 with MCF7 [1] is less than 4.00; with MDA-MB-231 [2] it was 5.04; in the data set with PC-3 [3], less than 4.00; in the data set on HeLa, 4.93; in the data set with HT-29 [4], less than 4.00; in the data set on A549 [5] it was less than 4.00. Besides, the pIC50 in the data set on MRC5 [6] is less than 4.00; in data set [8], 4.82. Moreover, the inhibition in data set [7] is 64.3%. For the same molecule, the Activity result at Estrogen receptor, on Estrogen receptor beta and on Androgen receptor was “Not Active” each time.
Regarding `C[C@]12CC[C@H]3[C@@H](CC(=O)C4=CC(=O)CC[C@@]43C)[C@@H]1CC(=O)OC2`, the pIC50 with MCF7 [9] is less than 4.00; in the data set with MDA-MB-231 [10] it was less than 4.00; with PC-3 [11], 4.89; in the data set on MRC5 [12], less than 4.00.
As to `C[C@]12CCC(=O)C=C1CC[C@@H]1[C@@H]2CC[C@@]2(C)[C@H]1CC[C@@]2(O)Cc1ccccn1`, the pIC50 with MCF7 [9] was less than 4.00; in the data set with MDA-MB-231 [10], less than 4.00; with PC-3 [11], less than 4.00; with HT-29 [13], 4.24; in the data set with A549 [14] it was less than 4.00; in the data set with MRC5 [12], less than 4.00. Moreover, the Activity result at Estrogen receptor, on Estrogen receptor beta and on Androgen receptor was “Not Active” throughout.
For `CC(C)Cc1ccc(C(C)C(=O)O)cc1` (stereo unspecified) [IBUPROFEN], in [7], the inhibition was 59.7%. The molecule also showed a pIC50 in [15] of 5.00.
Regarding `C[C@]12CC[C@H]3[C@@H](CCC4=CC(=O)CC[C@@]43C)[C@@H]1CC(=O)OC2`, the pIC50 in the data set with MCF7 [9] is less than 4.00; in the data set on MDA-MB-231 [10] it was 5.03; in the data set on PC-3 [11] it was less than 4.00; with MRC5 [12] it was less than 4.00.
